Compound activity: PubChem, several laboratories
In the library only some 1.3% were active in any assay of this set; here they are far more common.
Arrestin-AP2 inh – inhibitors of beta-arrestin/AP2 binding, primary screen, biochemical, GPCR trafficking, flow cytometry; FITC-arrestin peptide / GST-AP2 beads; AP2 beta2 appendage carries R879A mutation; inhibition, % at 10 µM; 0.31% of 340,000 active;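 active = inhibition above a set limit, near 3 SD of compounds lacking own fluorescence, cut at about 54% in these data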;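 also: plate controls were DMSO wells for no effect and 5 µM unlabelled arrestin peptide for full effect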
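Test system: GST-tagged AP2 beta2-adaptin appendage (R879A) on 4 µm glutathione beads; also added: fluorescein-tagged arrestin peptide at 50 nM final; timing: 12 min plus 1 h, RT; signal: flow cytometry, FL1 (488/535 nm); read-out: percent drop in bead-associated FITC signal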
PLCg1 inh – PLC-gamma1 enzyme inhibitors, primary screen, biochemical, fluorescence, purified enzyme; inhibition, % at 12.2 µM; 0.84% of 370,000 active; AID 720700, 2013; fluorogenic substrate; in the data active = inhibition above about 9.5%
PLC-beta3 inh – human PLC-beta3 inhibitors, primary screen, biochemical, fluorescence; 1-phosphatidylinositol 4,5-bisphosphate phosphodiesterase beta-3 (Homo sapiens), Q01970; Purified PLC-beta3, fluorogenic substrate; inhibition, % at 12.2 µM; 0.18% of 370,000 active; AID 720704, 2013;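 also: 0% = median of compound wells on plate and 100% = full blocker control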
NTR1 ag – agonists of human NTR1, primary screen, imaging, U2OS cells, beta-arrestin-GFP, high content; NTR1-U2OS beta-arrestin-GFP spot imaging, agonist mode; Neurotensin receptor type 1 (Homo sapiens), P30989; 0.17% of 330,000 active; activation, % at 20 µM;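 active = activation at or above 40% of the spot to cytoplasm intensity ratio, with at least 20 cells analyzed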;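 also: 0% = DMSO without peptide and 100% = 100 nM NTR1 peptide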
NTR1 ag confirm – NTR1 agonists, single-dose retest, confirmation, imaging, U2OS cells, beta-arrestin-GFP, single concentration; NTR1-U2OS beta-arrestin-GFP translocation imaging; shares compounds with NTR1 ag; 38% of 480 active; activation, % at 20 µM;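 active = mean activation at 20 µM of at least 40%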;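 also: 0% = DMSO without peptide and 100% = 100 nM NTR1 peptide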
Arr AP2 CP1 – inhibitors of arrestin peptide binding to AP2, confirmation, biochemical, cherry pick 1, flow cytometry beads; shares compounds with Arrestin-AP2 inh; 2% of 1,300 active; inhibition, % at 10 µM; GST-AP2 beads, FITC arrestin peptide binding; GST-fused beta2-adaptin appendage, R879A mutant;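 active = inhibition above a set limit, roughly 3 SD of non-fluorescent compound noise, cut at about 38% in these data; inactive = inhibition at or below that limit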;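 also: loss of bead fluorescence from 50 nM FITC arrestin peptide bound to appendage; 0% = negative control wells and 100% = excess unlabelled arrestin peptide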
Target sequence (P63010 whole entry, looked up, the tested form may be a part, one chain of several): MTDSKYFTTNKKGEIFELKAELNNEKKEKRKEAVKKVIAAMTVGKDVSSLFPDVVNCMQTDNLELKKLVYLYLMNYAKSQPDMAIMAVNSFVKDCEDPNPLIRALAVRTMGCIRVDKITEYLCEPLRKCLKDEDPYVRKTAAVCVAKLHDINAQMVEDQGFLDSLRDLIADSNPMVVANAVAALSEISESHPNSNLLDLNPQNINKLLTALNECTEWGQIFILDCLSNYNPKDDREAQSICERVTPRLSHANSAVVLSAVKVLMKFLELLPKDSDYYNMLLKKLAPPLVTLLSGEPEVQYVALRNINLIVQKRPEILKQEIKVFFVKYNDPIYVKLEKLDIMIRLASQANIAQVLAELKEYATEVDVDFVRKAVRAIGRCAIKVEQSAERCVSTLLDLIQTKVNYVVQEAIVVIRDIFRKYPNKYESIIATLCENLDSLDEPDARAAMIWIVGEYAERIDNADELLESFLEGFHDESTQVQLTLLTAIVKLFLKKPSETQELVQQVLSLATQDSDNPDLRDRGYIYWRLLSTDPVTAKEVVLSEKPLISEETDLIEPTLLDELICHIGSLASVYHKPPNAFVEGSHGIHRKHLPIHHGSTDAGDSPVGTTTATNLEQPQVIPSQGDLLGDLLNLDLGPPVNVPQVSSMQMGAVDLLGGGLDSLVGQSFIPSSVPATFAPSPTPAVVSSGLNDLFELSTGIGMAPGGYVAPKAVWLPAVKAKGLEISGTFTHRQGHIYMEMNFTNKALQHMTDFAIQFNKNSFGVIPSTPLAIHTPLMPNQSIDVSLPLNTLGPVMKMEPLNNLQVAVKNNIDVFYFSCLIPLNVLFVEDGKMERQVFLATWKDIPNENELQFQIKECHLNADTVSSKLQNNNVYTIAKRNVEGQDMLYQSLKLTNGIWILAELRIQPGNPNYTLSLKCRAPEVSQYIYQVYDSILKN
GST GSH counter – GST-fluorescein capture on glutathione beads, confirmation, artefact control for arrestin-AP2 inhibitor project, biochemical, cherry pick 1, flow cytometry | shares compounds with Arrestin-AP2 inh | 2% of 1,300 active | GST-fluorescein binding to GSH beads, fluorescence, counter-screen | inhibition, % at 10 µM | AID 588338, 2011;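 active = inhibition above 50%, about 3 SD of the inhibition seen with non-fluorescent compounds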;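 also: fluorescein maleimide labelled GST captured on 4 micron glutathione beads; higher means more loss of bead fluorescence from quenching or blocked binding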
PLCgamma1 ctr – PLC-gamma1 enzyme inhibitors, counter-screen for PLC-beta3 inhibitor project, biochemical, fluorescence. shares compounds with PLCg1 inh. purified PLC-gamma1, fluorogenic substrate. inhibition, % at 12.3 µM. 3.1% of 3,300 active. AID 743258, 2014; in the data active = inhibition above about 9.5%
PLCbeta3 conf – PLC-beta3 inhibitor confirmation, biochemical, fluorescence, purified enzyme | shares compounds with PLCg1 inh | fluorogenic substrate fluorescence | inhibition, % at 12.3 µM | 1% of 3,300 active | AID 743261, 2014
* marks the source's active call; other numbers are inactive results; · = no result shown. Rule as the data show it, unless noted: active = inhibition above about 11%; inactive = the rest.

SMILES	Arrestin-AP2 inh	PLCg1 inh	PLC-beta3 inh	NTR1 ag	others
COc1ccc(C(=O)O)cc1OC	-5	2	2	·
Cn1cccc1/C=C1/C(=O)NC(=O)N(C(C)(C)C)C1=O	10	4	-43	2
COc1ccccc1N1C(=O)NC(=O)/C(=C\c2cnn(-c3ccccc3)c2)C1=O	-2	0	-5	20
c1cncc(-c2ccc3n2Cc2cnnn2-c2ccccc2-3)c1	·	-339	-409	·
CCOC(=O)C(O)(c1ccc(NC(=S)NC(=O)c2ccc(Cl)cc2Cl)c(C)c1)C(F)(F)F (stereo not drawn)	10	4	-2	45*	NTR1 ag confirm=11
Cc1cc(/C=C2/C(=O)NC(=O)N(Cc3ccco3)C2=O)c(C)n1-c1ccccc1	1	-9	-13	86*	NTR1 ag confirm=2
CCN1C(=O)CC(c2cccnc2)=Nc2ccccc21	-31	-3	-1	0
CCOC(=O)CNC(=O)N1Cc2cc(Br)ccc2-n2nncc2C1	·	1	1	·
Cc1ccccc1CCC[C@H](CC1CCCCC1)CN(C)C(=O)Oc1ccccc1	·	0	2	·
CCn1nc(-c2cccs2)nc2c(=O)n(C)c(=O)nc1-2	8	·	·	·
COC(=O)C1=C(c2ccc(OCc3ccccc3)c(F)c2)C[C@@H]2CC[C@H]1N2C	·	13*	6	·
O=C1NC(=O)N(Cc2ccco2)C(=O)/C1=C/c1ccc(-c2cccc([N+](=O)[O-])c2)o1	10	·	·	58*
CCC(NC(=O)OCc1ccccc1)P(=O)(Oc1ccccc1)Oc1ccccc1 (stereo not drawn)	·	1	2	·
COC(=O)C1(N(C)c2ccccc2)CCN(Cc2ccccc2)CC1	·	-3	0	·
Cc1ccc(OCCOc2cccc(C=C3C(=O)NC(=O)NC3=O)c2)cc1	3	11*	-3	1	PLCgamma1 ctr=-6;PLCbeta3 conf=-2
CC(C)c1ccc(N2C(=O)NC(=O)/C(=C\C=C\c3ccco3)C2=O)cc1	·	-38	-50	42*	NTR1 ag confirm=52*
Cc1cc(NC(=O)CCl)nn1C	15	13*	3	1	PLCgamma1 ctr=-6;PLCbeta3 conf=-3
C[CH2][Hg][S]c1ccccc1C(=O)O	-4	-3	-2	97*	NTR1 ag confirm=95*
Cc1cc(N=Nc2ccccc2C)ccc1N	-9	9.6*	1	13
CN1C(=O)[C@@]23C[C@]4(c5c[nH]c6ccccc56)c5ccccc5N(S(=O)(=O)c5ccccc5)[C@@H]4N2C(=O)[C@@H]1SS3	·	2	3	·
O=C1NC(=O)N(Cc2ccccc2)C(=O)/C1=C/c1cnn(-c2ccccc2)c1	·	·	·	47*
Cc1ccc(CC(=O)N2CCN(C)CC2)cc1	55*	1	-4	1	Arr AP2 CP1=0;GST GSH counter=-1
Cc1cc(C)cc(N2C(=O)NC(=O)/C(=C\c3cccn3-c3ccc(Cl)cc3)C2=O)c1	2	-5	-7	50*
CN1C(=O)/C(=C/c2cccn2-c2ccc3ccccc3c2)C(=O)NC1=S	-1	-24	-28	46*	NTR1 ag confirm=66*
O=C1NC(=O)N(CCC2=CCCCC2)C(=O)/C1=C\c1cccs1	55*	-5	-6	-1	Arr AP2 CP1=9;GST GSH counter=1
SMILES	Arrestin-AP2 inh	PLCg1 inh	PLC-beta3 inh	NTR1 ag	others
O=[N+]([O-])c1cc(S(=O)(=O)c2ccc(O)c([N+](=O)[O-])c2)ccc1O	-7	35*	8	0
Nc1ccc2cc(Br)ccc2c1	61*	-6	-9	2	Arr AP2 CP1=-2;GST GSH counter=-2
Cc1cc(C)cc(N2C(=O)NC(=O)/C(=C\c3cccn3-c3ccccc3)C2=O)c1	7	-5	-6	76*	NTR1 ag confirm=67*
N#CC1c2ccccc2-n2nncc2CN1C(=O)c1ccc([N+](=O)[O-])o1 (stereo not drawn)	·	-3	-3	·
N#CC1c2ccccc2-n2nncc2CN1C(=O)c1cccnc1 (stereo not drawn)	·	-2	-2	·
O=C(Nc1ccccc1)N1Cc2cc(Br)ccc2-n2nncc2C1	·	-1	3	·
CCOc1cc(CNCCc2c[nH]c3ccccc23)cc(Cl)c1OCC	0	12*	12*	8
O=C(O)c1cc[c]([Hg][Cl])cc1	95*	·	·	0
NC(Cc1ccccc1)[P+](=O)O (stereo not drawn)	·	2	0	·
Oc1ccc(-[n+]2c(-c3ccccc3)cc(-c3ccccc3)cc2-c2ccccc2)cc1	5	-32	-43	81*	NTR1 ag confirm=84*
O=C(CN1C(=O)[C@@H](Cc2ccccc2)N=C(c2ccccc2)c2ccccc21)NC1CCCCC1	·	1	0	·
O=C(CN1C(=O)[C@@H](Cc2c[nH]c3ccccc23)N=C(c2ccccc2)c2ccccc21)NC1CCCCC1	·	-2	2	·
O=C1NC(=S)NC(=O)C1=Cc1cccn1-c1ccc(O)cc1	30	2	-3	·
CCn1nc(/C=C/c2ccccc2)nc2c(=O)n(C)c(=O)nc1-2	9	43*	-9	10
Nc1ccc(Br)cc1	36	0	-7	·
Cc1cc(C)cc(OCCOc2cccc(C=C3C(=O)NC(=O)NC3=O)c2)c1	11	-5	-10	3
O=C1NC(=O)N(Cc2ccccc2)C(=O)/C1=C/C=C/c1ccco1	15	-24	-45	4
O=C(O)c1cccc2c1NC(C(=O)O)C1CC(Sc3ccccc3[N+](=O)[O-])C(Cl)C21 (stereo not drawn)	-3	19*	-2	·
O=C1CC(c2cccnc2)=NN1c1ccc(Cl)cc1Cl	61*	-1	-1	-1	Arr AP2 CP1=-8;GST GSH counter=8
CC(C)C(NC(=O)OCc1ccccc1)P(=O)(Oc1ccccc1)Oc1ccccc1 (stereo not drawn)	·	0	-2	·
CC(C)COC(=O)c1ccccc1C(=O)OCC(C)C	-7	1	6	-1
CCOc1c(Cl)cc(CNCCc2c[nH]c3ccccc23)cc1OC	-6	2	-10	5
